Compound activity deposited in PubChem BioAssay by Broad Institute.
Sampled rows, rich in hits. Any-hit rate of the full collection: about 3.1%.
FN deposition inh = fibronectin deposition inhibition; AH1F fibroblasts, Alexa488-fibronectin deposition fluorescence, overnight; inhibition, % at 12.6 µM; 350,000 tested, 0.086% active;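 active = mean inhibition across replicates of 30% or more, regardless of how many single replicates reach that level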
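Assay system: AH1F fibroblasts assembling fluorescent fibronectin matrix; Amount: 10000 AH1F cells per well; Buffer or medium: DMEM, 2% serum; Probe or stimulus: Alexa488-fibronectin, 24 nM final in well; Doses: single compound dose, delivered by pin transfer; Incubation: 1 h adhesion, overnight exposure; Measured by: fluorescence 485/525 nm; Read-out: fibronectin deposition inhibition.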
PAX8 reporter = inhibitors of PAX8 transcriptional activity in RMG-I cells | 360,000 tested, 1.2% active | inhibition, % at 12.6 µM | RMG-I TPO-luciferase reporter, SteadyGlo, 24 h;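 active = mean replicate inhibition at least 60% with every replicate also reaching 60%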;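 also: luciferase light reporting Pax8 driven TPO promoter activity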
FGF22 binding = binders of recombinant human FGF22 by thermal shift; Q9HCT0; SYPRO orange fluorescence; percent of sucrose octasulfate shift, DMSO zero; activity (Tm shift, normalised), % at 9.99 µM; 340,000 tested, 1.5% active;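 active = mean Tm shift, scaled 0 neutral to 100 positive control, at about 1.3% or above, every replicate too, limit read from the data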
Target sequence (Q9HCT0 whole entry, looked up): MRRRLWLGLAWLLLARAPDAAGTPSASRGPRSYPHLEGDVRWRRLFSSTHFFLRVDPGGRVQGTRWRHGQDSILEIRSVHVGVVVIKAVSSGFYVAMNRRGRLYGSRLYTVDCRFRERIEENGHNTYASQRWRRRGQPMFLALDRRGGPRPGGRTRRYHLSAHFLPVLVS
PGC1a acetyl inh = lowers PGC1a acetylation signal in U2OS cells | 350,000 tested, 0.17% active | AID 651687 | AlphaScreen anti-acetyl-lysine; with virally co-expressed GCN5 acetyltransferase | inhibition, % at 15.6 µM;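 active = every replicate shows inhibition of at least 40%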
Env fusion inh = HIV envelope-mediated fusion inhibition | HeLa-JRFL Env/CEM21 cell fusion, luciferase | inhibition, % at 12.3 µM | 360,000 tested, 1.1% active | AID 651610;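 active = mean replicate inhibition score of at least 50 and every replicate individually at or above 50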
EWS-Fli block = inhibitors of EWS/Fli oncoprotein transcriptional activity. A673 NR0B1-luciferase reporter, viability-normalised. inhibition, % at 12.6 µM. 350,000 tested, 0.67% active. AID 651661;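 active = mean inhibition of at least 50% after viability correction, with every replicate also passing that limit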;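 also: firefly luciferase signal divided by Alamar Blue viability fluorescence both relative to DMSO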
Of the large screens only hits and unclear results are named; the others gave an inactive call; [ ] = another dose, or the depositor's remark.

Cc1cccc(OCC(=O)N/N=C/c2cccn2C)c1	Env fusion inh 62
Cc1cccc(C)c1OCC(=O)OCC(=O)Nc1ccc(Cl)cn1	none
CO[C@@H](CN(C)C(=O)C1CCOCC1)[C@@H](C)CN(C(=O)Nc1ccc(C(F)(F)F)cc1)[C@@H](C)CO	none (no result: PAX8 reporter, Env fusion inh)
CCCn1c(Nc2nc3ccccc3n2C)nc2ccccc21	Env fusion inh 140 (no result: PAX8 reporter, FGF22 binding, EWS-Fli block)
COC(=O)[C@]12CCCCC=C1N(CCC1=CCCCC1)C(=O)[C@H](CC(=O)NCc1ccc(OC)c(OC)c1)C2	Env fusion inh 80 (no result: PGC1a acetyl inh)
O=C(C[C@H]1CC[C@@H]2[C@H](COC[C@H](O)CN2C(=O)c2ccccc2)O1)Nc1nccs1	none
Cc1cc(C)nc(N/N=C/c2ccccc2Cl)n1	none
COc1ccc(-c2c[n+]3c(n2-c2ccccc2)SCC3)cc1	none
C[C@H](CO)N1C[C@H](C)[C@@H](CN(C)C(=O)Cc2ccccn2)Oc2ncc(C#C[C@@H](C)O)cc2C1=O	none (no result: PAX8 reporter)
Cc1ccc(C)n1-c1ccc(C(=O)Nc2ccccc2)cc1	FGF22 binding 43 (no result: PGC1a acetyl inh)
COc1ccc(OCc2n(CC(=O)OC3CC(C)CCC3C(C)C)c3ccccc3[n+]2C)cc1 (stereo unspecified)	PAX8 reporter 99.4, Env fusion inh 86.8, EWS-Fli block 53.1
C[C@@H]1CN([C@H](C)CO)C(=O)c2cccc(NC(=O)C3CCCCC3)c2O[C@H]1CN(C)S(=O)(=O)c1ccc(Cl)cc1	none (no result: FN deposition inh)
CC(C)[C@H](C)NC(=O)N(C)C[C@H]1OCc2ccccc2-c2ccccc2C(=O)N([C@@H](C)CO)C[C@@H]1C	Env fusion inh 56[16.7 µM]
O=C(CSc1nc(=O)n2ccccc2n1)Nc1cccc2ccccc12	Env fusion inh inconclusive
c1ccc(-c2cc(-c3cc(-c4ccccc4)on3)no2)cc1	FGF22 binding 43 (no result: PGC1a acetyl inh)
COc1ccc(S(=O)(=O)N(C)C[C@@H]2Oc3ccc(NC(=O)CCN4CCOCC4)cc3C(=O)N([C@H](C)CO)C[C@@H]2C)cc1	none (no result: FN deposition inh, PAX8 reporter, Env fusion inh)
COc1ccc(S(=O)(=O)Nc2ccc3c(c2)C(=O)N([C@H](C)CO)C[C@@H](C)[C@H](CN(C)S(=O)(=O)c2ccc(Cl)cc2)OCCCC[C@H](C)O3)cc1	PAX8 reporter 83.2, FGF22 binding 22.7
COc1cccc(-c2ccc3c(c2)[C@@H]2[C@@H](CCN2S(=O)(=O)c2ccccc2C)[C@H](CO)N3C)c1	PAX8 reporter 82 (no result: Env fusion inh)
COc1ccc(C2(CNS(=O)(=O)c3ccc(C)cc3)CCOCC2)cc1	none
COc1ccc(S(=O)(=O)Nc2ccc3c(c2)C(=O)N([C@H](C)CO)C[C@H](C)[C@@H](CN(C)Cc2ccc(C(F)(F)F)cc2)OCCCC[C@H](C)O3)cc1	PAX8 reporter 104.2
O=C1CN(S(=O)(=O)c2cc(Br)ccc2Br)CCN1	none
COc1ccc(CN(C)C[C@H]2Oc3ccc(NC(=O)NC4CCCCC4)cc3C(=O)N([C@@H](C)CO)C[C@@H]2C)cc1	none (no result: FN deposition inh, Env fusion inh)
Cc1csc(SCC(=O)Nc2nc(-c3ccccc3)cs2)n1	none (no result: FN deposition inh, PAX8 reporter, FGF22 binding, Env fusion inh, EWS-Fli block)
O=C(COC(=O)c1cccnc1Cl)Nc1cccc(S(=O)(=O)N2CCOCC2)c1	none
c1ccc(Oc2nc(N3CCOCC3)nc(N3CCOCC3)n2)cc1	none (no result: PAX8 reporter, FGF22 binding, EWS-Fli block)
CC(C)(C)c1ccccc1NC(=O)Cn1cnc2cc([N+](=O)[O-])ccc2c1=O	FGF22 binding 42.9 (no result: PGC1a acetyl inh)
CC(C)c1ccc(/C=C2\SC(=S)N(CCC(=O)N3CCCCC3CCO)C2=O)cc1 (stereo unspecified)	Env fusion inh 56.1 (no result: EWS-Fli block)
O=C(Nc1ccc2oc(-c3ccncc3)nc2c1)c1ccc([N+](=O)[O-])o1	EWS-Fli block 62 (no result: PGC1a acetyl inh)
CCS(=O)(=O)c1ncc(Cl)c(C(=O)Nc2ccc(S(=O)(=O)N3CCC(C)CC3)cc2)n1	FN deposition inh 58.2, PAX8 reporter 99.8, Env fusion inh 64.8 (no result: PGC1a acetyl inh, EWS-Fli block)
Cc1cc(-c2ccccc2)n(-c2cc(N/N=C/c3ccccc3O)ncn2)n1	PAX8 reporter 71.1 (no result: EWS-Fli block)
COc1ccc(OCC(=O)NNC(=O)c2c(-c3ccccc3Cl)noc2C)cc1	PGC1a acetyl inh 61.7
O=C(C[C@H]1C[C@H]2c3cc(NC(=O)C4CCC4)ccc3O[C@H]2[C@@H](CO)O1)NCc1cccc(F)c1	none (no result: FN deposition inh)
CCn1cc(CN2CCc3c([nH]c4ccccc34)C2c2cccc(O)c2)c(C)n1 (stereo unspecified)	none (no result: PGC1a acetyl inh)
O=S1(=O)N[C@H](Cc2ccccc2)COc2cccc(F)c21	Env fusion inh 56.8 (no result: PGC1a acetyl inh)
CC12CCC(CC1O)C2C(=O)O (stereo unspecified)	FGF22 binding 43 (no result: PGC1a acetyl inh)
Cc1ccc(-c2ccc3c(c2)O[C@@H](CN(C)CC2CC2)[C@@H](C)CN([C@@H](C)CO)S3(=O)=O)cc1	none (no result: FN deposition inh, PAX8 reporter)
CCNC(=O)n1cc(-n2cncn2)c(-c2ccccc2)n1	FGF22 binding 43.4
C=CCNC(=O)[C@H]1[C@@H]2C(=O)O[C@@H](c3ccccc3)[C@@H](c3ccccc3)N2[C@@H](c2ccccc2OCCO)[C@]12C(=O)Nc1ccc(C#CCC(C(=O)OC)C(=O)OC)cc12	EWS-Fli block 54.0 (no result: FN deposition inh, PAX8 reporter)
C/C(=N\NC(=O)c1cccc(N/N=C(\C)c2cc(O)ccc2O)c1)c1cc(O)ccc1O	FGF22 binding 43
COc1ccc(-c2ncncc2-c2ccc(Cl)cc2)c(O)c1	Env fusion inh 56.2
COc1ccc(CN(C)C[C@@H]2Oc3ccc(NC(=O)C4CC4)cc3C(=O)N([C@@H](C)CO)C[C@@H]2C)cc1	none (no result: PAX8 reporter)
CCC(=O)c1ccc(OCc2ccc(C(=O)OC)cc2)cc1	FGF22 binding 43.8 (no result: PGC1a acetyl inh)
CCN1/C(=C/c2ccc3cc(C)ccc3[n+]2CC)Sc2cc(C)ccc21	PAX8 reporter 88.8, EWS-Fli block 59.4 (no result: PGC1a acetyl inh)
O=C(C[C@@H]1C=C[C@@H](NS(=O)(=O)c2ccc(F)cc2)[C@H](CO)O1)NC1CCCCC1	none (no result: FN deposition inh)
COc1cc2nc3n(c(=O)c2cc1OC)-c1cc2ccccc2cc1C(=O)NC3CC(C)C (stereo unspecified)	FGF22 binding 43.4 (no result: PGC1a acetyl inh)
Cn1c(=O)c2cc(NC(=S)NCc3ccccc3F)ccc2n1Cc1cccc(C(F)(F)F)c1	FGF22 binding 3.9 (no result: PGC1a acetyl inh, Env fusion inh)
COc1c(F)c(F)c(C(=O)Nc2ccc(N3CCN(Cc4ccccc4)CC3)cc2)c(F)c1F	Env fusion inh 65 (no result: FN deposition inh, PAX8 reporter, FGF22 binding, EWS-Fli block)
CN(C)CCCOc1ccc(-c2cccc3nncn23)cn1	FGF22 binding 43, Env fusion inh inconclusive (no result: PGC1a acetyl inh)
O=C(NCc1ccccc1)C(=O)Nc1cccc(C(=O)O)c1	EWS-Fli block 57
COc1ccc(S(=O)(=O)N(C)C[C@@H]2Oc3ccc(NS(=O)(=O)c4cccs4)cc3C(=O)N([C@@H](C)CO)C[C@@H]2C)cc1	none (no result: FN deposition inh, PAX8 reporter)
